Measured values reported in ChEMBL document CHEMBL4689842, “EUbOPEN Chemogenomics Library wave 1” (2021).
“And” between values parts separate entries of the source, which are not always exact repeats. Equal entries are not always repeated.

System: HEK-293T
Test: Multiplex assay against HEK293T;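 as to Population Tubulin-Different-Phenotype (%): share of the cells with healthy nuclei that show this phenotype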
Assay type: toxicity, cell-based
Conditions: human
Method in brief: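 Values for tubulin, mitochondrial-mass and membrane-permeability phenotypes are per cents of cells with healthy nuclei. These cells were identified by CellPathfinder machine-learning gating of live cells that had been stained at seeding with Hoechst33342, BioTracker Green Microtubule Cytoskeleton Dye, MitoTracker Red and Annexin V Alexa Fluor 680 and imaged on a CQ1 microscope at 37°C and 5% CO2 after compound addition. The gating first set Hoechst high-intensity objects apart from normal cells, then split normal cells into healthy, pyknosed or fragmented nuclei, and pyknosed cells into mitotic or apoptotic.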

[1] = 12 h, 1 µM, compound concentration 1 uM, replicate 1
[2] = 12 h, 1 µM, compound concentration 1 uM, replicate 2
[3] = 12 h, 10 µM, compound concentration 10 uM, replicate 1
[4] = 12 h, 10 µM, compound concentration 10 uM, replicate 2
[5] = 24 h, 1 µM, compound concentration 1 uM, replicate 1
[6] = 24 h, 1 µM, compound concentration 1 uM, replicate 2
[7] = 24 h, 10 µM, compound concentration 10 uM, replicate 1
[8] = 24 h, 10 µM, compound concentration 10 uM, replicate 2
[9] = 48 h, 1 µM, compound concentration 1 uM, replicate 1
[10] = 48 h, 1 µM, compound concentration 1 uM, replicate 2
[11] = 48 h, 10 µM, compound concentration 10 uM, replicate 1
[12] = 48 h, 10 µM, compound concentration 10 uM, replicate 2

CC1=C(C(=O)Nc2cc3cn[nH]c3cc2F)C(c2ccc(C(F)(F)F)cc2)CC(=O)N1 (stereo unspecified)
Population Apoptotic (%) [1]: 47%
Population Fragmented Nuclei (%) [1]: 13%
Population Healthy Nuclei (%) [1]: 43%
Population Hoechst High Intensity Objects (%) [1]: 7%
Population Membrane Permeable-Phenotype (%) [1]: 3%
Population Mitochondria Different-Phenotype (%) [1]: 63%
Population Mitotic Cells (%) [1]: 52%
Population Normal (%) [1]: 92%
Population Pyknosed Nuclei (%) [1]: 42%
Population Tubulin-Different-Phenotype (%) [1]: 29%
Total Cell Count [1]: 402
Population Apoptotic (%) [2]: 6%
Population Fragmented Nuclei (%) [2]: 12%
Population Healthy Nuclei (%) [2]: 46%
Population Hoechst High Intensity Objects (%) [2]: 2%
Population Membrane Permeable-Phenotype (%) [2]: 12%
Population Mitochondria Different-Phenotype (%) [2]: 12%
Population Mitotic Cells (%) [2]: 93%
Population Normal (%) [2]: 97%
Population Pyknosed Nuclei (%) [2]: 40%
Population Tubulin-Different-Phenotype (%) [2]: 14%
Total Cell Count [2]: 235
Population Apoptotic (%) [3]: 38%
Population Fragmented Nuclei (%) [3]: 12%
Population Healthy Nuclei (%) [3]: 41%
Population Hoechst High Intensity Objects (%) [3]: 10%
Population Membrane Permeable-Phenotype (%) [3]: 5%
Population Mitochondria Different-Phenotype (%) [3]: 64%
Population Mitotic Cells (%) [3]: 61%
Population Normal (%) [3]: 89%
Population Pyknosed Nuclei (%) [3]: 45%
Population Tubulin-Different-Phenotype (%) [3]: 36%
Total Cell Count [3]: 236
Population Apoptotic (%) [4]: 16%
Population Fragmented Nuclei (%) [4]: 10%
Population Healthy Nuclei (%) [4]: 37%
Population Hoechst High Intensity Objects (%) [4]: 5%
Population Membrane Permeable-Phenotype (%) [4]: 11%
Population Mitochondria Different-Phenotype (%) [4]: 24%
Population Mitotic Cells (%) [4]: 83%
Population Normal (%) [4]: 95%
Population Pyknosed Nuclei (%) [4]: 52%
Population Tubulin-Different-Phenotype (%) [4]: 34%
Total Cell Count [4]: 240
Population Apoptotic (%) [5]: 41%
Population Fragmented Nuclei (%) [5]: 11%
Population Healthy Nuclei (%) [5]: 41%
Population Hoechst High Intensity Objects (%) [5]: 12%
Population Membrane Permeable-Phenotype (%) [5]: 3%
Population Mitochondria Different-Phenotype (%) [5]: 46%
Population Mitotic Cells (%) [5]: 58%
Population Normal (%) [5]: 87%
Population Pyknosed Nuclei (%) [5]: 47%
Population Tubulin-Different-Phenotype (%) [5]: 29%
Total Cell Count [5]: 443
Population Apoptotic (%) [6]: 12%
Population Healthy Nuclei (%) [6]: 63%
Population Hoechst High Intensity Objects (%) [6]: 1%
Population Membrane Permeable-Phenotype (%) [6]: 14%
Population Mitochondria Different-Phenotype (%) [6]: 8%
Population Mitotic Cells (%) [6]: 87%
Population Normal (%) [6]: 98%
Population Pyknosed Nuclei (%) [6]: 25%
Population Tubulin-Different-Phenotype (%) [6]: 17%
Total Cell Count [6]: 274
Population Apoptotic (%) [7]: 42%
Population Fragmented Nuclei (%) [7]: 15%
Population Healthy Nuclei (%) [7]: 41%
Population Hoechst High Intensity Objects (%) [7]: 10%
Population Membrane Permeable-Phenotype (%) [7]: 6%
Population Mitochondria Different-Phenotype (%) [7]: 61%
Population Mitotic Cells (%) [7]: 57%
Population Normal (%) [7]: 89%
Population Pyknosed Nuclei (%) [7]: 42%
Population Tubulin-Different-Phenotype (%) [7]: 41%
Total Cell Count [7]: 229
Population Apoptotic (%) [8]: 26%
Population Fragmented Nuclei (%) [8]: 11%
Population Healthy Nuclei (%) [8]: 61%
Population Hoechst High Intensity Objects (%) [8]: 2%
Population Membrane Permeable-Phenotype (%) [8]: 12%
Population Mitochondria Different-Phenotype (%) [8]: 26%
Population Mitotic Cells (%) [8]: 73%
Population Normal (%) [8]: 97%
Population Pyknosed Nuclei (%) [8]: 26%
Population Tubulin-Different-Phenotype (%) [8]: 47%
Total Cell Count [8]: 258
Population Apoptotic (%) [9]: 29%
Population Fragmented Nuclei (%) [9]: 18%
Population Healthy Nuclei (%) [9]: 47%
Population Hoechst High Intensity Objects (%) [9]: 10%
Population Membrane Permeable-Phenotype (%) [9]: 6%
Population Mitochondria Different-Phenotype (%) [9]: 23%
Population Mitotic Cells (%) [9]: 70%
Population Normal (%) [9]: 89%
Population Pyknosed Nuclei (%) [9]: 34%
Population Tubulin-Different-Phenotype (%) [9]: 22%
Total Cell Count [9]: 530
Population Apoptotic (%) [10]: 5%
Population Fragmented Nuclei (%) [10]: 10%
Population Healthy Nuclei (%) [10]: 77%
Population Hoechst High Intensity Objects (%) [10]: 2%
Population Membrane Permeable-Phenotype (%) [10]: 8%
Population Mitochondria Different-Phenotype (%) [10]: 3%
Population Mitotic Cells (%) [10]: 94%
Population Normal (%) [10]: 97%
Population Pyknosed Nuclei (%) [10]: 11%
Population Tubulin-Different-Phenotype (%) [10]: 15%
Total Cell Count [10]: 488
Population Apoptotic (%) [11]: 49%
Population Fragmented Nuclei (%) [11]: 16%
Population Healthy Nuclei (%) [11]: 49%
Population Hoechst High Intensity Objects (%) [11]: 14%
Population Membrane Permeable-Phenotype (%) [11]: 7%
Population Mitochondria Different-Phenotype (%) [11]: 29%
Population Mitotic Cells (%) [11]: 50%
Population Normal (%) [11]: 85%
Population Pyknosed Nuclei (%) [11]: 33%
Population Tubulin-Different-Phenotype (%) [11]: 34%
Total Cell Count [11]: 261
Population Apoptotic (%) [12]: 65%
Population Healthy Nuclei (%) [12]: 75%
Population Hoechst High Intensity Objects (%) [12]: 2%
Population Membrane Permeable-Phenotype (%) [12]: 6%
Population Mitochondria Different-Phenotype (%) [12]: 19%
Population Mitotic Cells (%) [12]: 34%
Population Normal (%) [12]: 97%
Population Pyknosed Nuclei (%) [12]: 8%
Population Tubulin-Different-Phenotype (%) [12]: 36%
Total Cell Count [12]: 334

CN1CCN(Cc2cc(NC(=O)c3ccc4c(c3)CN(c3ccccc3)CC4)cc(C(F)(F)F)c2)CC1
Population Apoptotic (%) [1]: 37% and 18%
Population Fragmented Nuclei (%) [1]: 18% and 16%
Population Healthy Nuclei (%) [1]: 48% and 58%
Population Hoechst High Intensity Objects (%) [1]: 35% and 18%
Population Membrane Permeable-Phenotype (%) [1]: 16% and 8%
Population Mitotic Cells (%) [1]: 62% and 81%
Population Normal (%) [1]: 64% and 81%
Population Pyknosed Nuclei (%) [1]: 32% and 24%
Total Cell Count [1]: 601 and 582
Population Apoptotic (%) [2]: 20% and 14%
Population Fragmented Nuclei (%) [2]: 4% and 5%
Population Healthy Nuclei (%) [2]: 80% and 87%
Population Mitochondria Different-Phenotype (%) [2]: 36% and 15%
Population Mitotic Cells (%) [2]: 79% and 85%
Population Normal (%) [2]: 89% and 97%
Population Pyknosed Nuclei (%) [2]: 15% and 6%
Total Cell Count [2]: 1350 and 1353
Population Apoptotic (%) [5]: 45% and 17%
Population Fragmented Nuclei (%) [5]: 18% and 14%
Population Healthy Nuclei (%) [5]: 63% and 71%
Population Mitochondria Different-Phenotype (%) [5]: 35% and 12%
Population Mitotic Cells (%) [5]: 54% and 82%
Population Normal (%) [5]: 70% and 90%
Population Pyknosed Nuclei (%) [5]: 18% and 14%
Total Cell Count [5]: 559 and 631
Population Apoptotic (%) [6]: 11%
Population Fragmented Nuclei (%) [6]: 13% and 16%
Population Healthy Nuclei (%) [6]: 78% and 81%
Population Mitotic Cells (%) [6]: 88%
Population Normal (%) [6]: 89% and 96%
Total Cell Count [6]: 1856 and 2285
